Results as given in ChEMBL document CHEMBL3352487, “Synthesis, antibacterial activity, and biological evaluation of formyl hydroxyamino derivatives as novel potent peptide deformylase inhibitors against drug-resistant bacteria” (Eur J Med Chem, 2014).
Values after ≈ are worked out from the molar mass of the structure shown.

Legend:
Type in all cases: functional
Escherichia coli [1] = test: Antimicrobial activity against Escherichia coli isolate 1 after 24 hrs by broth microdilution method; conditions: isolate 1, 24 h
Method in brief: (§1)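 Broth microdilution following NCCLS M7-A4; ATCC strains and clinical isolates from a provincial hospital.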

Staphylococcus aureus [2] = test: Antimicrobial activity against Staphylococcus aureus after 24 hrs by broth microdilution method; method in brief: as §1
Staphylococcus aureus [3] = test: Antimicrobial activity against methicillin-resistant Staphylococcus aureus after 24 hrs by broth microdilution method
Method in brief: (§2)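 Broth microdilution following NCCLS M7-A4, using ATCC strains and clinical isolates from a provincial hospital.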

[4] = tested on: Staphylococcus epidermidis; test: Antimicrobial activity against Staphylococcus epidermidis after 24 hrs by broth microdilution method; method in brief: as §1
Escherichia coli [5] = test: Antimicrobial activity against Escherichia coli isolate 2 after 24 hrs by broth microdilution method; conditions: isolate 2, 24 h; method in brief: as §1
Staphylococcus aureus [6] = test: Antimicrobial activity against methicillin-susceptible Staphylococcus aureus after 24 hrs by broth microdilution method; method in brief: as §1
Streptococcus pneumoniae = test: Antimicrobial activity against penicillin-resistant Streptococcus pneumoniae after 24 hrs by broth microdilution method; method in brief: as §2
Moraxella catarrhalis = test: Antimicrobial activity against Moraxella catarrhalis after 24 hrs by broth microdilution method; method in brief: as §1
[7] = tested on: Staphylococcus epidermidis; test: Antimicrobial activity against methicillin-resistant Staphylococcus epidermidis after 24 hrs by broth microdilution method; method in brief: as §2
[8] = tested on: Staphylococcus epidermidis; test: Antimicrobial activity against methicillin-susceptible Staphylococcus epidermidis after 24 hrs by broth microdilution method; method in brief: as §1
Enterococcus faecalis = test: Antimicrobial activity against Enterococcus faecalis after 24 hrs by broth microdilution method; method in brief: as §1

Row | Compound | MIC (Escherichia coli [1]) | MIC (Staphylococcus aureus [2]) | MIC (Staphylococcus aureus [3]) | MIC [4] | MIC (Escherichia coli [5]) | MIC (Staphylococcus aureus [6]) | MIC (Streptococcus pneumoniae) | MIC (Moraxella catarrhalis) | MIC [7] | MIC [8] | MIC (Enterococcus faecalis)
1 | CCCC[C@H](CN(O)C=O)C(=O)N1CC=C[C@H]1C(=O)Nc1ccc(Br)cc1 | > 64 µg/mL | 4 µg/mL (≈ 9.13 µM) | 0.5 µg/mL (≈ 1.14 µM) | 2 µg/mL (≈ 4.56 µM) | > 64 µg/mL | 1 µg/mL (≈ 2.28 µM) |  |  |  |  | 
2 | O=C(O)c1cn(C2CC2)c2cc(N3CCNCC3)c(F)cc2c1=O [CIPROFLOXACIN] | < 0.0312 µg/mL | 0.5 µg/mL (≈ 1.51 µM) | 1 µg/mL (≈ 3.02 µM) | 0.25 µg/mL (≈ 0.754 µM) | < 0.0312 µg/mL | 0.5 µg/mL (≈ 1.51 µM) |  |  |  |  | 
3 | C[C@H](NC(=O)[C@@H]1C=CCN1C(=O)[C@H](CC1CCCC1)CN(O)C=O)c1ccccc1 | > 64 µg/mL | 4 µg/mL (≈ 9.67 µM) | 4 µg/mL (≈ 9.67 µM) | 8 µg/mL (≈ 19.3 µM) | > 64 µg/mL | 16 µg/mL (≈ 38.7 µM) |  |  |  |  | 
4 | C=C1C[C@@H](C(=O)Nc2ccc(F)cc2)N(C(=O)[C@H](CCCC)CN(O)C=O)C1 | 64 µg/mL (≈ 163 µM) | 0.5 µg/mL (≈ 1.28 µM) | 0.25 µg/mL (≈ 0.639 µM) | 0.5 µg/mL (≈ 1.28 µM) | 64 µg/mL (≈ 163 µM) | 2 µg/mL (≈ 5.11 µM) |  |  |  |  | 
5 | CCCC[C@H](CN(O)C=O)C(=O)N1CC=C[C@H]1C(=O)N[C@H](C)c1ccccc1 | > 64 µg/mL | 4 µg/mL (≈ 10.3 µM) | 2 µg/mL (≈ 5.16 µM) | 4 µg/mL (≈ 10.3 µM) | > 64 µg/mL | 16 µg/mL (≈ 41.3 µM) |  |  |  |  | 
6 | O=CN(O)C[C@@H](CC1CCCC1)C(=O)N1[C@H](C(=O)Nc2ccc(F)cn2)C[C@H]2CCCC[C@@H]21 |  | 4 µg/mL (≈ 8.69 µM) | 4 µg/mL (≈ 8.69 µM) |  |  | 4 µg/mL (≈ 8.69 µM) | 0.03 µg/mL (≈ 0.0651 µM) | 0.03 µg/mL (≈ 0.0651 µM) | 4 µg/mL (≈ 8.69 µM) | 0.25 µg/mL (≈ 0.543 µM) | > 16 µg/mL
7 | Cc1ccc(NC(=O)[C@@H]2C[C@H]3CCCC[C@@H]3N2C(=O)[C@H](CC2CCCC2)CN(O)C=O)nc1 |  | 4 µg/mL (≈ 8.76 µM) | 4 µg/mL (≈ 8.76 µM) |  |  | 4 µg/mL (≈ 8.76 µM) | 0.03 µg/mL (≈ 0.0657 µM) | 0.5 µg/mL (≈ 1.1 µM) | 8 µg/mL (≈ 17.5 µM) | 0.5 µg/mL (≈ 1.1 µM) | > 16 µg/mL
8 | CCCC[C@H](CN(O)C=O)C(=O)N1CC=C[C@H]1C(=O)Nc1ccccn1 | > 64 µg/mL | 0.125 µg/mL (≈ 0.347 µM) | 0.125 µg/mL (≈ 0.347 µM) | 0.5 µg/mL (≈ 1.39 µM) | 32 µg/mL (≈ 88.8 µM) | 1 µg/mL (≈ 2.77 µM) |  |  |  |  | 
9 | Cc1cnc(NC(=O)[C@@H]2C[C@H](F)CN2C(=O)[C@H](CC2CCCC2)CN(O)C=O)s1 |  | 1 µg/mL (≈ 2.34 µM) | 0.5 µg/mL (≈ 1.17 µM) |  |  | 0.5 µg/mL (≈ 1.17 µM) | 0.03 µg/mL (≈ 0.0703 µM) | 0.125 µg/mL (≈ 0.293 µM) | 1 µg/mL (≈ 2.34 µM) | 0.125 µg/mL (≈ 0.293 µM) | > 16 µg/mL
10 | CCCC[C@H](CN(O)C=O)C(=O)N1CC=C[C@H]1C(=O)N1CCOCC1 | > 64 µg/mL | > 64 µg/mL | 32 µg/mL (≈ 90.5 µM) | > 64 µg/mL | > 64 µg/mL | > 64 µg/mL |  |  |  |  | 
11 | Cc1cnc(NC(=O)[C@@H]2C[C@H](C)CN2C(=O)[C@H](CC2CCCC2)CN(O)C=O)s1 |  | 1 µg/mL (≈ 2.37 µM) | 1 µg/mL (≈ 2.37 µM) |  |  | 0.5 µg/mL (≈ 1.18 µM) | 0.03 µg/mL (≈ 0.071 µM) | 0.5 µg/mL (≈ 1.18 µM) | 2 µg/mL (≈ 4.73 µM) | 0.25 µg/mL (≈ 0.592 µM) | 4 µg/mL (≈ 9.47 µM)
12 | C[C@H]1C[C@@H](C(=O)Nc2ccc(F)c[n+]2[O-])N(C(=O)[C@H](CC2CCCC2)CN(O)C=O)C1 |  | 0.5 µg/mL (≈ 1.15 µM) | 0.5 µg/mL (≈ 1.15 µM) |  |  | 0.5 µg/mL (≈ 1.15 µM) | 0.03 µg/mL (≈ 0.0687 µM) | 0.5 µg/mL (≈ 1.15 µM) | 1 µg/mL (≈ 2.29 µM) | 1 µg/mL (≈ 2.29 µM) | 2 µg/mL (≈ 4.58 µM)
13 | CCCC[C@H](CN(O)C=O)C(=O)N1[C@H](C(=O)Nc2ncc(C)s2)C[C@H]2CCCC[C@@H]21 |  | 8 µg/mL (≈ 18.3 µM) | 8 µg/mL (≈ 18.3 µM) |  |  | 8 µg/mL (≈ 18.3 µM) | 0.03 µg/mL (≈ 0.0687 µM) | 0.03 µg/mL (≈ 0.0687 µM) | 16 µg/mL (≈ 36.6 µM) | 0.5 µg/mL (≈ 1.15 µM) | > 16 µg/mL
14 | CCCC[C@H](CN(O)C=O)C(=O)N1CC=C[C@H]1C(=O)NC1CC1 | 64 µg/mL (≈ 198 µM) | 64 µg/mL (≈ 198 µM) | 2 µg/mL (≈ 6.18 µM) | 4 µg/mL (≈ 12.4 µM) | 32 µg/mL (≈ 99 µM) | 32 µg/mL (≈ 99 µM) |  |  |  |  | 
15 | O=CN(O)C[C@@H](CC1CCCC1)C(=O)N1CC=C[C@H]1C(=O)Nc1ccc(F)cn1 | 32 µg/mL (≈ 79.1 µM) | 0.25 µg/mL (≈ 0.618 µM) | 0.125 µg/mL (≈ 0.309 µM) | 0.125 µg/mL (≈ 0.309 µM) | 16 µg/mL (≈ 39.6 µM) | 0.5 µg/mL (≈ 1.24 µM) |  |  |  |  | 
16 | CC1(C)S[C@@H]2[C@H](NC(=O)Cc3ccccc3)C(=O)N2[C@H]1C(=O)O [PENICILLIN G] | > 64 µg/mL | 0.0625 µg/mL (≈ 0.187 µM) | 64 µg/mL (≈ 191 µM) | 2 µg/mL (≈ 5.98 µM) | > 64 µg/mL | 1 µg/mL (≈ 2.99 µM) |  |  |  |  | 
17 | CCCC[C@H](CN(O)C=O)C(=O)N1CC=C[C@H]1C(=O)Nc1ccccc1 | > 64 µg/mL | 4 µg/mL (≈ 11.1 µM) | 1 µg/mL (≈ 2.78 µM) | 2 µg/mL (≈ 5.56 µM) | 64 µg/mL (≈ 178 µM) | 8 µg/mL (≈ 22.3 µM) |  |  |  |  | 
18 | CCCC[C@H](CN(O)C=O)C(=O)N1C[C@@H](F)C[C@H]1C(=O)Nc1ccc(F)c[n+]1[O-] |  | 4 µg/mL (≈ 9.65 µM) | 4 µg/mL (≈ 9.65 µM) |  |  | 4 µg/mL (≈ 9.65 µM) | 0.06 µg/mL (≈ 0.145 µM) | 0.25 µg/mL (≈ 0.603 µM) | 16 µg/mL (≈ 38.6 µM) | 4 µg/mL (≈ 9.65 µM) | > 16 µg/mL
